ChEMBL document CHEMBL1130231, “Betidamino acid scan of the GnRH antagonist acyline” (J Med Chem, 1997)

Target: T1, Gonadotropin-releasing hormone receptor (Rattus norvegicus, UniProt P30969)
T1 sequence (P30969 whole entry): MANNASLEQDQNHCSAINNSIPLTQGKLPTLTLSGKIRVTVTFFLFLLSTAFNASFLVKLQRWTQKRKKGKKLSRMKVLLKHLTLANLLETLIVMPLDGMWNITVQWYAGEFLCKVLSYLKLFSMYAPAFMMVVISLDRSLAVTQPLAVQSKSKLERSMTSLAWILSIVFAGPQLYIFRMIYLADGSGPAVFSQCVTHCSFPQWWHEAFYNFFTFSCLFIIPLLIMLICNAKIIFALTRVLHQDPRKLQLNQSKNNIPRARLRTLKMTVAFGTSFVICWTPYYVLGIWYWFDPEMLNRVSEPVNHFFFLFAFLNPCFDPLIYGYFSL
Test: Inhibition of binding of radiolabeled histrelin to Gonadotropin-releasing hormone receptor (GnRHr) in rat pituitary gland membranes
Assay type: cell membranes, Membrane
How it was run: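 Rat anterior pituitary membranes (male and female glands equal numbers), homogenized in 0.32 M sucrose/aprotinin, 4000g pellet, diluted 15-fold in 10 mM Hepes, 0.2% BSA, pH 7.6. Filtration onto PEI-treated glass filters, scintillation counting. IC50 in nM, duplicate, n = 1.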

IC50	Compound
2000 pM	CC(=O)Nc1ccc(C[C@H](NC(=O)[C@H](CO)NC(=O)[C@@H](Cc2cccnc2)NC(=O)[C@@H](Cc2ccc(Cl)cc2)NC(=O)[C@@H](Cc2ccc3ccccc3c2)NC(C)=O)C(=O)N[C@H](Cc2ccc(NC(C)=O)cc2)C(=O)N[C@@H](NC(=O)C(C)C)C(=O)N[C@@H](CCCCNC(C)C)C(=O)N2CCC[C@H]2C(=O)N[C@H](C)C(N)=O)cc1
670 pM	CC(=O)Nc1ccc(C[C@H](NC(=O)[C@H](CO)NC(=O)[C@@H](Cc2cccnc2)NC(=O)[C@@H](Cc2ccc(Cl)cc2)NC(=O)[C@@H](Cc2ccc3ccccc3c2)NC(C)=O)C(=O)N[C@H](Cc2ccc(NC(C)=O)cc2)C(=O)N[C@@H](CC(C)C)C(=O)N[C@@H](CCCCNC(C)C)C(=O)N2CCC[C@H]2C(=O)N[C@H](C(N)=O)N(C)C=O)cc1
430 pM	CC(=O)Nc1ccc(C[C@@H](NC(=O)[C@H](NC(=O)[C@H](CO)NC(=O)[C@@H](Cc2cccnc2)NC(=O)[C@@H](Cc2ccc(Cl)cc2)NC(=O)[C@@H](Cc2ccc3ccccc3c2)NC(C)=O)N(C)C(=O)c2ccc(NC(C)=O)cc2)C(=O)N[C@@H](CC(C)C)C(=O)N[C@@H](CCCCNC(C)C)C(=O)N2CCC[C@H]2C(=O)N[C@H](C)C(N)=O)cc1
1200 pM	CC(=O)Nc1ccc(C[C@H](NC(=O)[C@H](CO)NC(=O)[C@@H](Cc2cccnc2)NC(=O)[C@H](NC(=O)[C@@H](Cc2ccc3ccccc3c2)NC(C)=O)N(C)C(=O)c2ccc(Cl)cc2)C(=O)N[C@H](Cc2ccc(NC(C)=O)cc2)C(=O)N[C@@H](CC(C)C)C(=O)N[C@@H](CCCCNC(C)C)C(=O)N2CCC[C@H]2C(=O)N[C@H](C)C(N)=O)cc1
1700 pM	CC(=O)Nc1ccc(C[C@H](NC(=O)[C@H](CO)NC(=O)[C@@H](Cc2cccnc2)NC(=O)[C@@H](Cc2ccc(Cl)cc2)NC(=O)[C@@H](Cc2ccc3ccccc3c2)NC(C)=O)C(=O)N[C@H](Cc2ccc(NC(C)=O)cc2)C(=O)N[C@H](C(=O)N[C@@H](CCCCNC(C)C)C(=O)N2CCC[C@H]2C(=O)N[C@H](C)C(N)=O)N(C)C(C)=O)cc1
630 pM	CC(=O)Nc1ccc(C[C@H](NC(=O)[C@H](CO)NC(=O)[C@@H](NC(=O)c2cccnc2)NC(=O)[C@@H](Cc2ccc(Cl)cc2)NC(=O)[C@@H](Cc2ccc3ccccc3c2)NC(C)=O)C(=O)N[C@H](Cc2ccc(NC(C)=O)cc2)C(=O)N[C@@H](CC(C)C)C(=O)N[C@@H](CCCCNC(C)C)C(=O)N2CCC[C@H]2C(=O)N[C@H](C)C(N)=O)cc1
5000 pM	CC(=O)Nc1ccc(C[C@H](NC(=O)[C@H](CO)NC(=O)[C@@H](Cc2cccnc2)NC(=O)[C@@H](Cc2ccc(Cl)cc2)NC(=O)[C@@H](Cc2ccc3ccccc3c2)NC(C)=O)C(=O)N[C@H](Cc2ccc(NC(C)=O)cc2)C(=O)N[C@@H](NC(C)=O)C(=O)N[C@@H](CCCCNC(C)C)C(=O)N2CCC[C@H]2C(=O)N[C@H](C)C(N)=O)cc1
380 pM	CC(=O)Nc1ccc(C[C@H](NC(=O)[C@H](CO)NC(=O)[C@@H](Cc2cccnc2)NC(=O)[C@@H](Cc2ccc(Cl)cc2)NC(=O)[C@@H](Cc2ccc3ccccc3c2)NC(C)=O)C(=O)N[C@H](Cc2ccc(NC(C)=O)cc2)C(=O)N[C@@H](CC(C)C)C(=O)N[C@@H](CCCCNC(C)C)C(=O)N2CCC[C@H]2C(=O)N[C@@H](C)C(N)=O)cc1
300 pM	CC(=O)Nc1ccc(C[C@H](NC(=O)[C@H](CO)NC(=O)[C@@H](Cc2cccnc2)NC(=O)[C@@H](Cc2ccc(Cl)cc2)NC(=O)[C@@H](NC(C)=O)N(C)C(=O)c2ccc3ccccc3c2)C(=O)N[C@H](Cc2ccc(NC(C)=O)cc2)C(=O)N[C@@H](CC(C)C)C(=O)N[C@@H](CCCCNC(C)C)C(=O)N2CCC[C@H]2C(=O)N[C@H](C)C(N)=O)cc1 (single isomer, unassigned)
480 pM	CC(=O)Nc1ccc(C[C@H](NC(=O)[C@H](CO)NC(=O)[C@@H](Cc2cccnc2)NC(=O)[C@@H](Cc2ccc(Cl)cc2)NC(=O)[C@@H](Cc2ccc3ccccc3c2)NC(C)=O)C(=O)N[C@H](Cc2ccc(NC(C)=O)cc2)C(=O)N[C@@H](CC(C)C)C(=O)N[C@@H](CCCCNC(C)C)C(=O)N2CCC[C@H]2C(=O)N[C@H](N)C(N)=O)cc1
1900 pM	CC(=O)Nc1ccc(C[C@H](NC(=O)[C@H](CO)NC(=O)[C@@H](Cc2cccnc2)NC(=O)[C@@H](Cc2ccc(Cl)cc2)NC(=O)[C@@H](Cc2ccc3ccccc3c2)NC(C)=O)C(=O)N[C@@H](C(=O)N[C@@H](CC(C)C)C(=O)N[C@@H](CCCCNC(C)C)C(=O)N2CCC[C@H]2C(=O)N[C@H](C)C(N)=O)N(C)C(=O)c2ccc(NC(C)=O)cc2)cc1 (mixture of isomers)
640 pM	CC(=O)Nc1ccc(C[C@H](NC(=O)[C@H](CO)NC(=O)[C@@H](Cc2cccnc2)NC(=O)[C@@H](Cc2ccc(Cl)cc2)NC(=O)[C@H](Cc2ccc3ccccc3c2)NC(C)=O)C(=O)N[C@H](Cc2ccc(NC(C)=O)cc2)C(=O)N[C@@H](CC(C)C)C(=O)N[C@@H](CCCCNC(C)C)C(=O)N2CCC[C@H]2C(=O)N[C@H](C)C(N)=O)cc1
510 pM	CC(=O)Nc1ccc(C[C@@H](NC(=O)[C@@H](NC(=O)c2ccc(NC(C)=O)cc2)NC(=O)[C@H](CO)NC(=O)[C@@H](Cc2cccnc2)NC(=O)[C@@H](Cc2ccc(Cl)cc2)NC(=O)[C@@H](Cc2ccc3ccccc3c2)NC(C)=O)C(=O)N[C@@H](CC(C)C)C(=O)N[C@@H](CCCCNC(C)C)C(=O)N2CCC[C@H]2C(=O)N[C@H](C)C(N)=O)cc1
2400 pM	CC(=O)Nc1ccc(C[C@H](NC(=O)[C@H](CO)NC(=O)[C@@H](Cc2cccnc2)NC(=O)[C@@H](Cc2ccc(Cl)cc2)NC(=O)[C@@H](Cc2ccc3ccccc3c2)NC(C)=O)C(=O)N[C@H](Cc2ccc(NC(C)=O)cc2)C(=O)N[C@@H](CC(C)C)C(=O)N[C@@H](C(=O)N2CCC[C@H]2C(=O)N[C@H](C)C(N)=O)N(C)C(=O)CCNC(C)C)cc1 (single isomer, unassigned)
9200 pM	CC(=O)Nc1ccc(C[C@H](NC(=O)[C@H](CO)NC(=O)[C@@H](Cc2cccnc2)NC(=O)[C@@H](Cc2ccc(Cl)cc2)NC(=O)[C@H](NC(C)=O)N(C)C(=O)c2ccc3ccccc3c2)C(=O)N[C@H](Cc2ccc(NC(C)=O)cc2)C(=O)N[C@@H](CC(C)C)C(=O)N[C@@H](CCCCNC(C)C)C(=O)N2CCC[C@H]2C(=O)N[C@H](C)C(N)=O)cc1
230 pM	CC(=O)Nc1ccc(C[C@H](NC(=O)[C@H](CO)NC(=O)[C@H](Cc2cccnc2)NC(=O)[C@@H](Cc2ccc(Cl)cc2)NC(=O)[C@@H](Cc2ccc3ccccc3c2)NC(C)=O)C(=O)N[C@H](Cc2ccc(NC(C)=O)cc2)C(=O)N[C@@H](CC(C)C)C(=O)N[C@@H](CCCCNC(C)C)C(=O)N2CCC[C@H]2C(=O)N[C@H](C)C(N)=O)cc1
590 pM	CC(=O)Nc1ccc(C[C@H](NC(=O)[C@H](CO)NC(=O)[C@@H](Cc2cccnc2)NC(=O)[C@@H](Cc2ccc(Cl)cc2)NC(=O)[C@@H](Cc2ccc3ccccc3c2)NC(C)=O)C(=O)N[C@H](Cc2ccc(NC(C)=O)cc2)C(=O)N[C@@H](CC(C)C)C(=O)N[C@@H](CCCCNC(C)C)C(=O)N2CCC[C@H]2C(=O)N[C@H](NC=O)C(N)=O)cc1 (single isomer, unassigned)
5300 pM	CC(=O)Nc1ccc(C[C@H](NC(=O)[C@H](CO)NC(=O)[C@@H](Cc2cccnc2)NC(=O)[C@@H](Cc2ccc(Cl)cc2)NC(=O)[C@@H](Cc2ccc3ccccc3c2)NC(C)=O)C(=O)N[C@H](C(=O)N[C@@H](CC(C)C)C(=O)N[C@@H](CCCCNC(C)C)C(=O)N2CCC[C@H]2C(=O)N[C@H](C)C(N)=O)N(C)C(=O)c2ccc(NC(C)=O)cc2)cc1 (mixture of isomers)
